Screens as filed in PubChem.
A selection: hits, their analogues and other compounds. The true share with any hit is near 2.2%.
Tb hexokinase: blocks Trypanosoma brucei hexokinase 1 activity. recombinant TbHK1, G6PDH-coupled NADH A340. inhibition, % at 10 µM. 0.11% of 220,000 active;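 active = inhibition of 50% or more in the single-dose primary screen; inactive = inhibition below 50%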
Runt-CBFb FRET: inhibitors of human RUNX1 Runt domain binding to CBFb | Q01196+Q13951 | Cerulean-Runt/Venus-CBFb FRET ratio 530/480, 1 h | inhibition, % at 20 µM | 0.46% of 220,000 active | AID 1496;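 active = inhibition over about 50% at 20 µM in the single-dose screen, limit read from the data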
Target sequence (Q01196 whole entry, looked up, the tested form may be a part): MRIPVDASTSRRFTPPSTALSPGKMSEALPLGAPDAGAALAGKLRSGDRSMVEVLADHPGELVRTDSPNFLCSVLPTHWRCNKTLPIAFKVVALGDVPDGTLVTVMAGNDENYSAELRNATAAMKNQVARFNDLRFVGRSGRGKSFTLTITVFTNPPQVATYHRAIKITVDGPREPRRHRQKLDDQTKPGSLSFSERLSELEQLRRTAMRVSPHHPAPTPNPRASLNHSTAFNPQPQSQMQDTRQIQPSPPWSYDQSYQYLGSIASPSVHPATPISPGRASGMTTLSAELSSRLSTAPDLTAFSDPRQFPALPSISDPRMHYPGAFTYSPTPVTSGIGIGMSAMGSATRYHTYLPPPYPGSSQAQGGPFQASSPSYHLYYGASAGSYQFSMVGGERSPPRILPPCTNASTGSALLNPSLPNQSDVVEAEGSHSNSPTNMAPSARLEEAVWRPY
Target sequence (Q13951 whole entry, looked up, the tested form may be a part): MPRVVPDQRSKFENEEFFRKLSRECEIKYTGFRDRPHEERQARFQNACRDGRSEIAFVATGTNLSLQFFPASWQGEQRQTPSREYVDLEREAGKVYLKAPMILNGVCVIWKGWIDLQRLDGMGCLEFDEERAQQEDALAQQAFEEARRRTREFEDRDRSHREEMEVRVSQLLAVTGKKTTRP
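Buffer or medium: Tris pH 7.5 buffer with BSA. Assay system: Cerulean-labeled Runt domain protein. Amount: each fluorescent fusion protein 100 nM. Read-out basis: loss of energy transfer signal. Incubation: 1 h compound exposure, room temperature. Probe or stimulus: Venus-CBFb binding partner, 100 nM. Detection: FRET, excitation 422 nm, emission at 530 and 480 nm.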
Hck Nef HTS: human Hck-Nef kinase inhibition. Recombinant Hck-YEEI plus Nef, Z-Lyte FRET kinase assay. inhibition, % at 20 µM. 0.68% of 220,000 active. AID 463187;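 active = Hck-Nef kinase inhibition above about 50%, limit read from the data; inactive = inhibition below that limit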
Runt-SMMHC FRET: blocks binding of human RUNX1 Runt domain to CBFb-SMMHC; 0.74% of 220,000 active; AID 1434; Q01196+Q13951; Cerulean-Runt/Venus-CBFb-SMMHC FRET ratio 530/480, 1 h; inhibition, % at 20 µM;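 active = mean inhibition across duplicate retests at 20 µM reaching about 50%, limit read from the data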;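 note: inhibitors lower the FRET ratio by blocking Runt binding to CBFb-SMMHC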
14-3-3 Bad inh: disrupts binding of bovine 14-3-3 zeta to phospho-Bad peptide | TR-FRET 14-3-3zeta/Dy647-pBad peptide displacement, 1 h | inhibition, % at 21.7 µM | 0.71% of 220,000 active;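 active = inhibition above about 70%, limit read from the data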
RanGTP-Impb inh: inhibitors of RanGTP-importin-beta interaction, primary screen, biochemical, FRET, CFP-Ran, YFP-importin-beta, homogeneous; cell-free CFP-Ran/YFP-importin-beta FRET ratio; inhibition, % (concentration not given with the values); 1.1% of 300,000 active; AID 2216;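 active = more than half of the replicate wells show a fall in the fluorescence ratio signal beyond about 16%, limit read from the data, passing the limit was not always enough; inconclusive = exactly half of the replicate wells pass the set limit; inactive = fewer than half of replicates pass the limit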
Hck Nef conf: confirmation of Hck-Nef kinase inhibitors | shares compounds with Hck Nef HTS | Recombinant Hck-YEEI:Nef, Z-Lyte FRET kinase assay | calls only at 10 µM | 28% of 1,300 active;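 active = average inhibition of at least 50%, with Z-scores no higher than 3 in both the phospho-tyrosine peptide and fluorescence counterscreens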
Hits are given with their value; - = inactive; ? = inconclusive; . = not tested or not shown; + = active, no number; [ ] = remark or other dose.

SMILES	Tb hexokinase	Runt-CBFb FRET	Hck Nef HTS	Runt-SMMHC FRET	14-3-3 Bad inh	RanGTP-Impb inh	Hck Nef conf
Oc1ccc(/C=N/Nc2nc(-c3cccnc3)nc3ccccc23)c(O)c1	-	-	-	-	82.8	-	.
COc1ccccc1C(=O)N1CCN(C2CCN(Cc3ccccc3)CC2)CC1	-	-	-	-	83.6	-	.
CC(C)(C)CC(C)(C)c1ccc(OCC(=O)N/N=C/c2ccc(S(=O)(=O)O)o2)cc1	-	-	57	-	-	-	+
O=C1/C(=C/C=C/c2ccco2)SC(=S)N1NS(=O)(=O)c1ccccc1	67.1	-	101.9	-	88.8	.	+
CCC1=NN2C(=N)/C(=C\c3cccn3-c3ccc(Cl)cc3)C(=O)N=C2S1	-	.	-	-	-	.	.
COc1cc(/C=C2\SC(=N)N(c3ccc(F)cc3)C2=O)ccc1O	-	-	76.8	-	-	-	-
COc1ccc(NS(=O)(=O)c2cccc(C(=O)N/N=C(\C)c3ccc(-n4ccnc4)cc3)c2)cc1	-	-	59	-	-	-	-
O=C(NNC1CC(=O)N(c2ccc3c(c2)OCCO3)C1=O)c1ccc(Cl)cc1 (stereo not given)	-	.	-	-	-	-	.
O=C(C1CCCN(S(=O)(=O)c2ccc(F)cc2)C1)N1CCCCC1 (stereo not given)	.	.	.	.	.	-	.
O=C1/C(=C\c2ccco2)SC(=S)N1C1CCS(=O)(=O)C1 (stereo not given)	-	-	69	-	-	-	-
N#Cc1cccc(NC(=O)COC(=O)c2cccc(N3C(=O)c4ccccc4C3=O)c2)c1	-	-	56.3	-	-	-	-
Cc1c(N=C2C=C(Br)C(=O)C(Br)=C2)c(=O)n(-c2ccccc2)n1C	-	-	50	-	-	.	-
Cc1ccc(-c2nc3cccnc3o2)cc1NC(=O)COc1ccc(Cl)cc1C	-	-	62	-	-	-	-
CCC1CN(C(=O)N2CCC(C(=O)NCc3cccc(OC)c3OC)CC2)c2cc(C)ccc2O1 (stereo not given)	.	.	.	.	.	-	.
O=C(Nc1ccccc1Cl)C1CC(=O)n2c(nc3ccccc32)N1 (stereo not given)	-	-	-	-	-	-	.
CC1=C(C#N)C(=O)NC(=O)/C1=C\c1ccc(-c2cc(C)c(C)cc2[N+](=O)[O-])o1	-	-	90.8	-	-	-	+
Cc1ccc(-c2nn3c(C)nnc3s2)cc1NC(=O)c1ccc(-c2ccc(Cl)cc2Cl)o1	-	-	50	-	86[fluorescence artefact?]	.	+
CCCC(c1nnnn1C(C)(C)CC)N1CCN(C2CCCC2)CC1 (stereo not given)	-	-	-	-	73	.	.
COCCCN=Cc1c(-c2ccccc2)[nH]n(-c2nc3ccccc3s2)c1=O	-	-	-	-	-	-	.
CCN(CC)C(=O)C(=O)N/N=C/c1ccc(Br)cc1	-	-	-	-	-	-	.
CC(C)n1cnc2c(N(C)c3cccc(Cl)c3)nc(N(CCO)CCO)nc21	-	-	-	-	-	-	.
CCCSc1nnc(-c2c[nH]c3ccccc23)n1C	-	-	-	-	-	-	.
N#Cc1ccc(CSc2nnc(NC(=O)c3ccc4ncsc4c3)s2)cc1	-	-	68.2	-	86.1	-	-
COc1ccc(-c2coc3c(C)c4oc(=O)c(CCC(=O)O)c(C)c4cc23)cc1	.	.	.	.	.	-	.
CCC(C)C(NC(=O)c1ccccc1NC(=O)c1ccc(OC)cc1)C(=O)NCc1ccco1 (stereo not given)	-	-	68.9	-	-	-	+
SMILES	Tb hexokinase	Runt-CBFb FRET	Hck Nef HTS	Runt-SMMHC FRET	14-3-3 Bad inh	RanGTP-Impb inh	Hck Nef conf
O=C1N=C(N2CCN(c3ccccc3)CC2)S/C1=C/c1ccco1	-	-	52	-	-	-	-
Cc1c(N2C(=O)c3ccccc3C2=O)c(=O)n(-c2ccccc2)n1C	-	-	-	-	-	-	.
O=c1oc2c(CN3CCN(CCO)CC3)c(O)ccc2cc1-c1ccccn1	-	-	-	80.2	-	155.8	.
COc1cc2ncnc(NCc3ccc(C)o3)c2cc1OC	-	-	78	-	-	-	-
CC(=O)c1nnn(-c2ccc([N+](=O)[O-])cc2C)c1C	-	-	-	-	-	-	.
COc1ccc(NC(=O)Cc2c(SC)c3ccccc3n2Cc2ccccc2)cc1	-	-	-	-	-	-	.
CC(=O)c1cccc(NC(=O)CN2CCc3cc4c(cc3C2C)OCCCO4)c1 (stereo not given)	.	.	.	.	.	-	.
COc1cc2[nH]c(=S)n(Cc3cccs3)c(=O)c2cc1OC	-	-	58.9	-	-	?	-
COc1ccc(CC(=O)NCc2ccccc2)cc1	.	.	.	.	.	-	.
O=C(c1cc(COc2ccc(F)cc2F)on1)N1CCCC(c2ccccc2)C1 (stereo not given)	-	-	-	-	-	-	.
CN(C)CCOC(=O)CCCCCCCCC(=O)OCCN(C)C	-	-	-	-	-	-	.
NC(=O)c1cc(Br)cc2c3c([nH]c12)CCCC3	-	-	57.8	-	-	-	+
Cc1ccc(C(=O)Nc2cccc(C(F)(F)F)c2)cc1NC(=O)c1cnnc2ccccc12	-	-	73.7	-	-	-	-
COc1ccc(-c2cc3ccccc3oc2=O)cc1NC(=O)c1ccc(Br)o1	-	-	76.5	-	-	?	-
CN(C)c1ccc(/C=N/N2C(=S)SC(C)(C)C2N(O)C(=O)Nc2ccc([N+](=O)[O-])cc2)cc1 (stereo not given)	-	-	-	-	-	-	.
O=C(NCc1ccccc1)c1ccc2c(=O)[nH]c3c(C(=O)NCC4CCCO4)sc(=S)n3c2c1 (stereo not given)	-	-	-	-	-	?	.
O=C(N/N=C/c1ccc(Cl)c([N+](=O)[O-])c1)c1cc(-c2ccc3c4c(cccc24)CC3)n[nH]1	-	-	61.6	-	-	-	-
